Test results as given in ChEMBL document CHEMBL5030525, “Design, synthesis and antitumor activity evaluation of trifluoromethyl-substituted pyrimidine derivatives” (Bioorg Med Chem Lett, 2021).

Experiments:
Assay type in all cases: functional, cell-based
[1] = tested on: PC-3; assay: Antiproliferative activity against human PC-3 cells assessed as inhibition of cell growth measured after 72 hrs by MTT assay; conditions: PC-3, 72 h
Summary of the method: (§1)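 Cells in log phase were seeded at 3000–5000 per well and cultured 24 h at 37 °C, then exposed to a range of compound concentrations in fresh medium for 72 h. MTT was added and incubated 4 h at 37 °C, formazan was dissolved in DMSO, and absorbance was read at 490 nm. IC50 was taken from survival rate, as mean ± SD of three independent experiments. Stocks were 10 mM in DMSO.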

[2] = tested on: MGC-803; assay: Antiproliferative activity against human MGC-803 cells assessed as inhibition of cell growth measured after 72 hrs by MTT assay; conditions: MGC-803, 72 h; summary of the method: as §1
[3] = tested on: MCF7; assay: Antiproliferative activity against human MCF7 cells assessed as inhibition of cell growth measured after 72 hrs by MTT assay; conditions: MCF7, 72 h; summary of the method: as §1
[4] = tested on: NCI-H1975; assay: Antiproliferative activity against human NCI-H1975 cells assessed as inhibition of cell growth measured after 72 hrs by MTT assay; conditions: NCI-H1975, 72 h; summary of the method: as §1

| Compound | IC50 [1] [µM] | IC50 [2] [µM] | IC50 [3] [µM] | IC50 [4] [µM] |
| --- | --- | --- | --- | --- |
| C=CC(=O)Nc1cccc(Nc2cc(C(F)(F)F)nc(SCc3ccc(Cl)cc3)n2)c1 | 9.99 | 29.3 | 15.8 | 11.7 |
| COc1cc(Nc2cc(C(F)(F)F)nc(SCc3ccc(C(F)(F)F)cc3)n2)cc(OC)c1OC | 19.5 | 15.5 | 10.9 | 9.92 |
| C=CC(=O)Nc1cccc(Nc2cc(C(F)(F)F)nc(SCc3ccc(Br)cc3)n2)c1 | 6.32 | 29.4 | 11.7 | 6.44 |
| C=CC(=O)Nc1cccc(Nc2cc(C(F)(F)F)nc(SCc3cccc(Cl)c3)n2)c1 | 10.5 | 35.2 | 10.1 | 14.8 |
| C=CC(=O)Nc1cccc(Nc2cc(C(F)(F)F)nc(SCc3ccccc3C(F)(F)F)n2)c1 | 7.96 | 26.6 | 17.2 | 6.55 |
| C=CC(=O)Nc1cccc(Nc2cc(C(F)(F)F)nc(SCc3ccccc3C)n2)c1 | 15.1 | 18.2 | 33.6 | 14.6 |
| C=CC(=O)Nc1cccc(Nc2cc(C(F)(F)F)nc(SCc3ccc(C)cc3)n2)c1 | 17.8 | 18.5 | 25.7 | 15 |
| COc1ccc(Nc2cc(C(F)(F)F)nc(SCc3ccc(C(F)(F)F)cc3)n2)cc1 | 35.3 | 8.7 | 22.2 | 13.8 |
| Fc1ccc(Nc2cc(C(F)(F)F)nc(SCc3ccc(C(F)(F)F)cc3)n2)cc1 | 14.1 | 19.2 | > 50 | 17.4 |
| C=CC(=O)Nc1cccc(Nc2cc(C(F)(F)F)nc(SCc3cccc(F)c3)n2)c1 | 8.57 | 7.14 | 23 | 13.7 |
| C=CC(=O)Nc1cccc(Nc2cc(C(F)(F)F)nc(SCc3ccccc3F)n2)c1 | 8.67 | 13.4 | 31.1 | 15.4 |
| C=CC(=O)Nc1cccc(Nc2cc(C(F)(F)F)nc(SCc3ccc(F)cc3)n2)c1 | 9.22 | 9.25 | 14.9 | 10.1 |
| C=CC(=O)Nc1cccc(Nc2cc(C(F)(F)F)nc(SCc3ccccc3)n2)c1 | 14.2 | 22.3 | 19.1 | 21.9 |
| C=CC(=O)Nc1cccc(Nc2cc(C(F)(F)F)nc(SCc3ccc(Cl)cc3Cl)n2)c1 | 6.66 | 18.6 | 6.25 | 15.3 |
| C=CC(=O)Nc1cccc(Nc2cc(C(F)(F)F)nc(SCc3cccc(OC)c3)n2)c1 | 11.5 | 32.4 | 8.91 | 9.45 |
| CN1CCN(c2cc(C(F)(F)F)nc(SCc3ccc(C(F)(F)F)cc3)n2)CC1 | 34.7 | 15.8 | 30.2 | 23.9 |
| FC(F)(F)c1ccc(CSc2nc(N3CCNCC3)cc(C(F)(F)F)n2)cc1 | 15.9 | 5.87 | 10.7 | 6.21 |
| FC(F)(F)c1ccc(CSc2nc(Nc3nnn[nH]3)cc(C(F)(F)F)n2)cc1 | > 50 | > 50 | > 50 | > 50 |
| Fc1ccc(Nc2cc(C(F)(F)F)nc(SCc3ccc(C(F)(F)F)cc3)n2)cc1Cl | 35 | 41.4 | > 50 | 22.1 |
| C=CC(=O)Nc1cccc(Nc2cc(C(F)(F)F)nc(SCC3CCCO3)n2)c1 (centres undefined) | 12.9 | 37.2 | 18.3 | 17.6 |
| CCN1CCN(c2cc(C(F)(F)F)nc(SCc3ccc(C(F)(F)F)cc3)n2)CC1 | 27.2 | 25.6 | 22 | 15 |

| Compound | IC50 [1] [µM] | IC50 [2] [µM] | IC50 [3] [µM] | IC50 [4] [µM] |
| --- | --- | --- | --- | --- |
| C=CC(=O)Nc1cccc(Nc2cc(C(F)(F)F)nc(SCc3ccccc3OC)n2)c1 | 9.96 | 32.7 | 22 | 6.5 |
| FC(F)(F)c1ccc(CSc2nc(SC3=NCCS3)cc(C(F)(F)F)n2)cc1 | 40.6 | 24.5 | 44.9 | 24.2 |
| FC(F)(F)c1ccc(CSc2nc(N3CCN(c4ccccn4)CC3)cc(C(F)(F)F)n2)cc1 | > 50 | 23.5 | > 50 | 17.4 |
| C=CC(=O)Nc1cccc(Nc2cc(C(F)(F)F)nc(SCC3CCOCC3)n2)c1 | 8.96 | 28.3 | 17.7 | 16.3 |
| FC(F)(F)c1ccc(CSc2nc(N3CCN(c4ccccc4)CC3)cc(C(F)(F)F)n2)cc1 | 42.7 | 35.2 | > 50 | > 50 |
| FC(F)(F)c1ccc(CSc2nc(Sc3nnnn3-c3ccccc3)cc(C(F)(F)F)n2)cc1 | 45.3 | 12.4 | 39.5 | 24.3 |
| C=CC(=O)Nc1cccc(Nc2cc(C(F)(F)F)nc(SCc3ccccc3Br)n2)c1 | 8.17 | 30.9 | 20.2 | 9.62 |
| C=CC(=O)Nc1cccc(Nc2cc(C(F)(F)F)nc(SCc3ccc(OC)cc3)n2)c1 | 15.8 | 15.1 | 7.59 | 10.2 |
| COc1ccc(Nc2cc(C(F)(F)F)nc(SCc3ccc(C(F)(F)F)cc3)n2)cn1 | 23.8 | 12.2 | 36.9 | 6.32 |
| Cc1ccc(Nc2cc(C(F)(F)F)nc(SCc3ccc(C(F)(F)F)cc3)n2)cc1 | 16.5 | 32.3 | > 50 | 20.6 |
| FC(F)(F)c1ccc(CSc2nc(N3CCN(c4ncccn4)CC3)cc(C(F)(F)F)n2)cc1 | > 50 | 35.2 | > 50 | 18.3 |
| FC(F)(F)c1ccc(CSc2nc(Sc3ccccn3)cc(C(F)(F)F)n2)cc1 | 25.2 | > 50 | 43.2 | 23.9 |
| Nc1cccc(Nc2cc(C(F)(F)F)nc(SCc3ccc(C(F)(F)F)cc3)n2)c1 | 23.2 | 8.97 | 13.5 | 23.6 |
| CC(C)(C)OC(=O)N1CCN(c2cc(C(F)(F)F)nc(SCc3ccc(C(F)(F)F)cc3)n2)CC1 | 40.6 | 22.2 | > 50 | > 50 |
| FC(F)(F)c1ccc(CSc2nc(Nc3ccc(Cl)cc3Cl)cc(C(F)(F)F)n2)cc1 | 29.6 | 35.5 | > 50 | 33.5 |
| FC(F)(F)c1ccc(CSc2nc(N3CCOCC3)cc(C(F)(F)F)n2)cc1 | 40.8 | > 50 | > 50 | > 50 |
| C=CC(=O)Nc1cccc(Nc2cc(C(F)(F)F)nc(SCC3CCCCC3)n2)c1 | 12.5 | 34.1 | 11.2 | 18 |
| C=CC(=O)Nc1cccc(Nc2cc(C(F)(F)F)nc(SCc3cnc(Cl)s3)n2)c1 | 11.5 | 38.3 | 10.7 | 10.9 |
| C=CC(=O)Nc1cccc(Nc2cc(C(F)(F)F)nc(SCc3ccccc3Cl)n2)c1 | 13.6 | 28.4 | 11.8 | 13.1 |
| C=CC(=O)Nc1cccc(Nc2cc(C(F)(F)F)nc(SCc3cccc(C(F)(F)F)c3)n2)c1 | 5.92 | 18.7 | 12.4 | 5.07 |
